Results taken from ChEMBL document CHEMBL3098058, “Imidazole-derived agonists for the neurotensin 1 receptor” (Bioorg Med Chem Lett, 2014).
Values after ≈ are worked out from the molar mass of the structure shown. Active and inactive are the calls of the source. The rule behind the calls is not given here.

How the values were obtained:
[1] = molecular target: T1, Neurotensin receptor type 1 (Homo sapiens, UniProt P30989); test: Agonist activity at NTR1 in human U2OS cells after 1 hr by beta-arrestin GFP reporter gene assay; format: cell-based
How it was run: (§1)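 High-content imaging in U2OS cells expressing the receptor of interest (NTR1, NTR2 or GPR35) plus a β-arrestin fluorescent reporter. The read-out is the location of the receptor–arrestin complex after receptor activation.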
Target sequence in this assay (P30989 whole entry): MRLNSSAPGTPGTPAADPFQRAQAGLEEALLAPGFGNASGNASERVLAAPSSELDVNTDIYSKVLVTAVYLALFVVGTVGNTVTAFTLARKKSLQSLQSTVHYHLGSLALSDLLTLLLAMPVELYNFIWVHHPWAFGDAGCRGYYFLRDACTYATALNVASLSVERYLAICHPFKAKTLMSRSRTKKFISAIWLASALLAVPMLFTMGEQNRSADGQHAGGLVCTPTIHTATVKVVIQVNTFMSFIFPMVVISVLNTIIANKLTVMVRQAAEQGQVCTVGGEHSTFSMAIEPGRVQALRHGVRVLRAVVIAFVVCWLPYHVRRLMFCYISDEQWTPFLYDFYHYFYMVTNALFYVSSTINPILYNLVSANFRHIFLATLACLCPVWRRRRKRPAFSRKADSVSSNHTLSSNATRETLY

[2] = molecular target: T1, Neurotensin receptor type 1; test: Agonist activity at NTR1 in human U2OS cells after 1 hr by beta-arrestin GFP reporter gene assay relative to NT peptide; format: cell-based
How it was run: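 U2OS cells expressing NTR1 and a fluorescent β-arrestin reporter, imaged by high-content imaging of receptor–arrestin complex location after activation. EC50 and Emax are calculated relative to the efficacy of NT peptide at a saturating 100 nM.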
Target sequence in this assay (P30989 whole entry): as above

[3] = Permeability of the compound at donor pH 5.0 and acceptor pH 7.4 by PAMPA; format: ADME
[4] = molecular target: T1, Neurotensin receptor type 1; test: Agonist activity at NTR1 (unknown origin) expressed in CHO cells assessed as Ca2+ mobilization by Fluo-4 NW dye-based fluorescence assay; format: functional, cell-based
Target sequence in this assay (P30989 whole entry): as above

[5] = Aqueous solubility of the compound in pION buffer at pH 7.4; format: physicochemical
[6] = Metabolic stability in human liver microsomes assessed as compound remaining at 1 hr; format: ADME; settings: read-out: Stability
How it was run: (§2)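 Compound stability in human or mouse liver homogenate/microsomes, given as % remaining at 1 hr, run in triplicate.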

[7] = Blood brain permeability of the compound at donor and acceptor pH 7.4 by PAMPA; format: ADME
[8] = Plasma protein binding in mouse at 1 uM; format: ADME, cell-free
How it was run: (§3)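 Plasma protein binding in human or mouse plasma at 1 μM and 10 μM compound, given as % bound.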

[9] = Plasma protein binding in mouse at 10 uM; format: ADME, cell-free; how it was run: as §3
[10] = molecular target: T1, Neurotensin receptor type 1; test: Inhibition of NTS1 receptor (unknown origin)
Target sequence in this assay (P30989 whole entry): as above

[11] = Plasma protein binding in human at 1 uM; format: ADME, cell-free; how it was run: as §3
Mu-type opioid receptor = Mu-type opioid receptor (Homo sapiens, UniProt P35372); test: Inhibition of MOR (unknown origin)
Mu-type opioid receptor, sequence (P35372 whole entry): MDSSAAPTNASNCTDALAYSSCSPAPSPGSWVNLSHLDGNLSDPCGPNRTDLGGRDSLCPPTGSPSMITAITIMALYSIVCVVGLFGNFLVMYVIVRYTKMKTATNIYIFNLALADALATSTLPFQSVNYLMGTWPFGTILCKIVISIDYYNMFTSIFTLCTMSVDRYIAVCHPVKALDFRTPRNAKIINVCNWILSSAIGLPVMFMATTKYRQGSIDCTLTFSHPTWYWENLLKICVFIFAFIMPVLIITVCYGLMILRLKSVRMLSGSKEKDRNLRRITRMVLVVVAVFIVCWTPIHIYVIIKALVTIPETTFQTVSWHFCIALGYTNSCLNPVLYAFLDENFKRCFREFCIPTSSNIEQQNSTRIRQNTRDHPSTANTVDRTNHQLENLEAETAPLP

[12] = molecular target: Neurotensin receptor type 2 (Homo sapiens, UniProt O95665); test: Agonist activity at NTR2 in human U2OS cells after 1 hr by beta-arrestin GFP reporter gene assay; format: cell-based; how it was run: as §1
Neurotensin receptor type 2, sequence (O95665 whole entry): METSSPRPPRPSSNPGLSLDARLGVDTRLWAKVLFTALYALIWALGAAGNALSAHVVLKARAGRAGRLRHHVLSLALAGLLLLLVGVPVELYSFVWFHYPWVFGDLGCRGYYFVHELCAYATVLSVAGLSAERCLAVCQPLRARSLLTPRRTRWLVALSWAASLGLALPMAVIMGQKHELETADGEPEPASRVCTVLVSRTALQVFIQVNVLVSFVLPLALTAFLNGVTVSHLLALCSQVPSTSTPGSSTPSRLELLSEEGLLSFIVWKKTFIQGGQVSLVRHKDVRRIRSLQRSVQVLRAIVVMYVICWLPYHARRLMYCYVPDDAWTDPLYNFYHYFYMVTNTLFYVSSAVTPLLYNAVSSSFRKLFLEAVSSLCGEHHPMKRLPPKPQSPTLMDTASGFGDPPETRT

[13] = Permeability of the compound at donor pH 6.2 and acceptor pH 7.4 by PAMPA; format: ADME
[14] = molecular target: G-protein coupled receptor 35 (Homo sapiens, UniProt Q9HC97); test: Agonist activity at GPR35 in human U2OS cells after 1 hr by beta-arrestin GFP reporter gene assay; format: cell-based; how it was run: as §1
G-protein coupled receptor 35, sequence (Q9HC97 whole entry): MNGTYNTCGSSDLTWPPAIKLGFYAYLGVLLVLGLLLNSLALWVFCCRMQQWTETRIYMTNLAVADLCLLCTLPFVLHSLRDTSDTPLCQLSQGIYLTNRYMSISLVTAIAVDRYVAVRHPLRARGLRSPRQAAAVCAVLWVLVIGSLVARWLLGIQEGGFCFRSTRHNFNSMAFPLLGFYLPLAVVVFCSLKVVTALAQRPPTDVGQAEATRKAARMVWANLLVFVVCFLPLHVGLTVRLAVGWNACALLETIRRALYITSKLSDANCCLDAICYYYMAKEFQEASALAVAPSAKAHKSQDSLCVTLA

[15] = Cytotoxicity in human Fa2N-4 cells after 24 hrs; format: cell-based; settings: fa2n-4, 24 h, read-out: LC50 (the source's name)
How it was run: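 Fa2N-4 cells are immortalized human hepatocytes. Compounds were exposed for 24 hours. Readout is the LC50 (μM).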

[16] = Metabolic stability in human plasma assessed as compound remaining at 3 hrs; format: ADME, cell-free; settings: read-out: Stability
[17] = Aqueous solubility of the compound in pION buffer at pH 6.2; format: physicochemical
[18] = Metabolic stability in mouse plasma assessed as compound remaining at 3 hrs; format: ADME, cell-free; settings: read-out: Stability
[19] = Aqueous solubility of the compound in pION buffer at pH 5.0; format: physicochemical
[20] = molecular target: Delta-type opioid receptor (Homo sapiens, UniProt P41143); test: Inhibition of DOR (unknown origin)
Delta-type opioid receptor, sequence (P41143 whole entry): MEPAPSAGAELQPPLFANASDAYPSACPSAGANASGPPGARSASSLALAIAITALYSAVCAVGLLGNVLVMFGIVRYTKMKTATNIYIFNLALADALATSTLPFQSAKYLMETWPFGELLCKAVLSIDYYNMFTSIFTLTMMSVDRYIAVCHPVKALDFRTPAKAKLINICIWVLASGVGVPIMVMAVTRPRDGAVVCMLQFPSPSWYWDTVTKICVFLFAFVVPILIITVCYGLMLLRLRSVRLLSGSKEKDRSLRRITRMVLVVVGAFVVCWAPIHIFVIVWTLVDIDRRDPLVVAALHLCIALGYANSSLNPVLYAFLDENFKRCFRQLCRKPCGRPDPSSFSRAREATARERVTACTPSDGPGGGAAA

[21] = Plasma protein binding in human at 10 uM; format: ADME, cell-free; how it was run: as §3
[22] = molecular target: T1, Neurotensin receptor type 1; test: Ratio of EC50 for NTR1 in human U2OS cells to EC50 for NTR1 (unknown origin) expressed in CHO cells assessed as Ca2+ mobilization; format: functional, cell-based
Target sequence in this assay (P30989 whole entry): as the sequence (P30989 whole entry) above

[23] = Metabolic stability in mouse liver microsomes assessed as compound remaining at 1hr; format: ADME, Microsome; settings: read-out: Stability; how it was run: as §2
[24] = molecular target: T1, Neurotensin receptor type 1; test: Agonist activity at NTR1 (unknown origin) expressed in CHO-K1 cells coexpressing beta-arrestin/N-terminal deletion mutant of beta-galactosidase fusion protein by chemiluminescence assay; format: cell-based
How it was run: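 DiscoveRx PathHunter format. CHO-K1 cells express NTR1 fused in frame to the small ProLink β-gal fragment, stably co-expressed with β-arrestin fused to the N-terminal-deletion β-gal enzyme acceptor. Receptor activation recruits β-arrestin, which forces fragment complementation into active β-gal. The resulting enzyme activity is read by chemiluminescence. EC50 and Emax are expressed as % of NT peptide response.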
Target sequence in this assay (P30989 whole entry, looked up, change not shown): as the sequence (P30989 whole entry) above

[25] = molecular target: Sodium-dependent dopamine transporter (Homo sapiens, UniProt Q01959); test: Inhibition of DAT (unknown origin)
Sodium-dependent dopamine transporter, sequence (Q01959 whole entry): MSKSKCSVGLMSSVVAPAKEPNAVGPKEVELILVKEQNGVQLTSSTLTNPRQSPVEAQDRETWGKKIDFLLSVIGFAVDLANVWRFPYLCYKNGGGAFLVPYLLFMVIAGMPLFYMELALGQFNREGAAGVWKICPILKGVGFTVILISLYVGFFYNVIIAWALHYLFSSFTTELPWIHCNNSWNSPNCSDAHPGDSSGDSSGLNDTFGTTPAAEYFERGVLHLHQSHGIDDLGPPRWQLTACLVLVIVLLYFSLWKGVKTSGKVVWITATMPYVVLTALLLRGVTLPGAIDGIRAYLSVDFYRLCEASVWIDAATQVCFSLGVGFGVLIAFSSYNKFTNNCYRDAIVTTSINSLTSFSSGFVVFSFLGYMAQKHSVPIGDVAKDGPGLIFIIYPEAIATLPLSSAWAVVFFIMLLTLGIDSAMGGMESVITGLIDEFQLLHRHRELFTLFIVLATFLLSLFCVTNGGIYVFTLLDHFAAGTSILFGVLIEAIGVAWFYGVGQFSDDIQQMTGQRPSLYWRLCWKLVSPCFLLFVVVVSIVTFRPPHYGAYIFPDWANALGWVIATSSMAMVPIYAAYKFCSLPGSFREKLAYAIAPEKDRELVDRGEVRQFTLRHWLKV

[26] = molecular target: T1, Neurotensin receptor type 1; test: Agonist activity at NTR1 (unknown origin) expressed in CHO cells assessed as Ca2+ mobilization by Fluo-4 NW dye-based fluorescence assay relative to NT peptide; format: functional, cell-based
Target sequence in this assay (P30989 whole entry): as the sequence (P30989 whole entry) above

[27] = Permeability of the compound at donor and acceptor pH 7.4 by PAMPA; format: ADME
[28] = molecular target: T1, Neurotensin receptor type 1; test: Agonist activity at NTR1 (unknown origin) expressed in CHO-K1 cells coexpressing coexpressing beta-arrestin/N-terminal deletion mutant of beta-galactosidase fusion protein by chemiluminescence assay relative to NT peptide; format: cell-based
How it was run: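 PathHunter complementation in CHO-K1 cells. NTR1 is fused to the ProLink small enzyme fragment and co-expressed with a β-arrestin fusion to the N-terminal-deleted β-gal enzyme acceptor. Activation drives β-arrestin binding and β-gal fragment complementation, and enzyme activity is read by chemiluminescence.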

[29] = molecular target: T1, Neurotensin receptor type 1; test: Agonist activity at NTR1 (unknown origin) at 10 uM in presence of SR142948A
How it was run: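 NTR1 activation is driven by agonist at 10 μM after preincubation with a known NTR1 antagonist. Antagonist inhibition of this activation is reported as IC50.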

SMILES: COc1ccccc1-c1nc(C(=O)N[C@@H](CC(C)C)C(=O)O)cn1-c1ccnc2ccccc12
- EC50 [1]: > 80 µM

SMILES: CC(C)C[C@H](NC(=O)c1cn(-c2ccnc3cc(Cl)ccc23)c(-c2ccccc2)n1)C(=O)O
- Emax [2]: 100%
- EC50 [1]: 72 µM

SMILES: COc1cccc(OC)c1-c1cc(C(=O)N[C@@H](CC(C)C)C(=O)O)nn1-c1ccnc2cc(Cl)ccc12
- permeability [3]: 1270 ×10⁻⁶ cm/s
- EC50 [4]: < 0.156 µM
- solubility [5]: > 296 µM
- remaining at 1 h [6]: 76%
- permeability [7]: 4.8 ×10⁻⁶ cm/s
- PPB [8]: 96.6%
- PPB [9]: 97.1%
- Ki [10]: 3.3 µM
- PPB [11]: 99.6%
- Ki (Mu-type opioid receptor): 3.4 µM
- EC50 [12]: > 80 µM
- permeability [13]: 725 ×10⁻⁶ cm/s
- EC50 [14]: > 40 µM
- CC50 [15]: > 50 µM
- Emax [2]: 100%
- remaining at 3 h [16]: 88.9%
- solubility [17]: > 296 µM
- remaining at 3 h [18]: 70.7%
- solubility [19]: 113 µM (≈ 59.1 µg/mL)
- Ki [20]: 5.2 µM
- PPB [21]: 99.7%
- Ratio EC50 [22]: 5
- remaining at 1 h [23]: 46%
- EC50 [24]: > 33 µM
- Ki [25]: > 10 µM

SMILES: COc1ccccc1-c1nc(C(=O)N[C@@H](CC(C)C)C(=O)O)cn1-c1ccncc1
- EC50 [1]: > 80 µM

SMILES: COc1ccccc1-c1cc(C(=O)N[C@H](CC(C)C)C(=O)O)nn1-c1ccnc2cc(Cl)ccc12
- Emax [2]: 98%
- EC50 [1]: 0.97 µM

SMILES: COc1cccc(OC)c1-c1nc(C(=O)N[C@@H](CC(C)C)C(=O)O)cn1-c1ccnc2cc(Cl)ccc12
- permeability [3]: 363 ×10⁻⁶ cm/s
- EC50 [4]: 0.298 µM
- solubility [5]: > 99 µM
- remaining at 1 h [6]: 100%
- permeability [7]: 1.2 ×10⁻⁶ cm/s
- PPB [8]: 92.2%
- PPB [9]: 91.4%
- Ki [10]: 10 µM
- Emax [26]: 93%
- PPB [11]: 98.7%
- EC50 [12]: > 80 µM
- permeability [13]: 17 ×10⁻⁶ cm/s
- EC50 [14]: > 40 µM
- permeability [27]: 6 ×10⁻⁶ cm/s
- Emax [28]: 100%
- CC50 [15]: > 50 µM
- Emax [2]: 79%
- remaining at 3 h [16]: 100%
- solubility [17]: > 99 µM
- remaining at 3 h [18]: 100%
- solubility [19]: > 99 µM
- Activity [29]: inactive
- EC50 [1]: 2 µM
- PPB [21]: 98.7%
- Ratio EC50 [22]: 5
- remaining at 1 h [23]: 59%
- EC50 [24]: 6.1 µM
- Ki [25]: > 10 µM

SMILES: CC(C)C[C@H](NC(=O)c1cn(-c2ccnc3ccccc23)c(-c2ccccc2)n1)C(=O)O
- EC50 [1]: > 80 µM

SMILES: Cc1cccc(C)c1-c1nc(C(=O)N[C@@H](CC(C)C)C(=O)O)cn1-c1ccnc2cc(Cl)ccc12
- Emax [2]: 78%
- EC50 [1]: 9.2 µM

SMILES: COc1cccc(OC)c1-c1cc(C(=O)NC2(C(=O)O)C3CC4CC(C3)CC2C4)nn1-c1ccnc2cc(Cl)ccc12 (stereo not given) [REMINERTANT]
- Emax [2]: 100%
- EC50 [1]: 31 µM

SMILES: COc1cccc(OC)c1-c1cc(C(=O)NC2(C(=O)O)C3CC4CC(C3)CC2C4)nn1-c1ccc(C(=O)N(C)CCCN(C)C)cc1C(C)C (stereo not given)
- EC50 [1]: > 80 µM
